Data: ChEMBL document CHEMBL1154734, “Small-sized human immunodeficiency virus type-1 protease inhibitors containing allophenylnorstatine to explore the S2' pocket” (J Med Chem, 2009)
≈ marks a conversion by molar mass, not a printed value.

How the values were obtained:
[1] = test system: Human immunodeficiency virus 1; test: Antiviral activity against HIV1 3B infected in human MT4 cells assessed as inhibition of virus-induced cytopathic effect after 5 days by MTT assay; format: functional, organism-based; details: Human immunodeficiency virus 1, 3B, MT4, 120 h
Procedure, shortened: (§1)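 HIV-1 (IIIB or pNL4-3) inoculated into MT-4 cells. Cultures were treated with an equal volume of a 1% DMSO solution of compound at several concentrations plus 10% fetal bovine serum, then incubated 5 days at 37 °C in CO2, in triplicate. After MTT, optical density gave the percent cytopathic effect reduction. EC50 was fitted to a median-effect equation.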

[2] = molecular target: Protease (Human immunodeficiency virus 1) (UniProt Q9YQ12); test: Inhibition of HIV1 recombinant protease at 50 nM after 15 mins by fluorescence assay
Procedure, shortened: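 Recombinant HIV-1 protease was assayed in MES–NaOH pH 5.5 with DTT, EDTA and NaCl, with inhibitor at 50 nM final (500 nM DMSO stock). The substrate was H-Lys-Ala-Arg-Val-Tyr-Phe(p-NO2)-Glu-Ala-Nle-NH2, and the reaction ran 15 min at 37 °C. It was stopped with 1 N HCl. The N-terminal fragment was quantified by RP-HPLC with fluorescence at ex 275/em 305 nm.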

[3] = test system: Human immunodeficiency virus 1; test: Antiviral activity against indinavir-resistant HIV1 harboring L10R/M46I/L63P/V82T/I84V mutant protease infected in human MT4 cells assessed as inhibition of virus-induced cytopathic effect after 5 days by MTT assay; format: functional, organism-based; details: Human immunodeficiency virus 1, MT4, 120 h
Procedure, shortened: (§2)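 MT-4 cells inoculated with HIV-1 wild-type pNL4-3 or indinavir-resistant IND-R, then given an equal volume of compound in 1% DMSO at several concentrations with 10% fetal bovine serum. Incubated 5 days at 37 °C in CO2, in triplicate. MTT read-out by optical density gave percent cytopathic-effect reduction; EC50 was fitted to a median-effect equation.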

[4] = test system: Human immunodeficiency virus 1; test: Ratio of EC50 for HIV1 3B infected in human MT4 cells in presence of 50% human serum to EC50 for HIV1 3B infected in human MT4 cells in absence of human serum; format: functional
[5] = test system: Human immunodeficiency virus 1; test: Antiviral activity against HIV1 3B infected in human MT4 cells assessed as inhibition of virus-induced cytopathic effect after 5 days by MTT assay in presence of 50% human serum; format: functional, organism-based; details: Human immunodeficiency virus 1, 3B, MT4, 120 h
Procedure, shortened: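 MT-4 cells were infected with wild-type HIV-1 (IIIB or pNL4-3) in the presence of 50% human serum. Compound was added at several concentrations from a 1% DMSO solution, and cells were incubated 5 days at 37 °C in triplicate. Cytopathic effect reduction was read by MTT optical density, and EC50 was derived from a median-effect equation fit.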

[6] = Aqueous solubility in 0.1% TFA after 30 mins by RP-HPLC analysis; format: physicochemical; details: 0.1% TFA in water
[7] = test system: Human immunodeficiency virus 1; test: Antiviral activity against HIV1 3B infected in human MT4 cells assessed as inhibition of virus-induced cytopathic effect after 5 days by MTT assay in absence of human serum; format: functional, organism-based; details: Human immunodeficiency virus 1, 3B, MT4, 120 h; procedure, shortened: as §1
[8] = test system: Human immunodeficiency virus 1; test: Antiviral activity against HIV1 pNL4-3 infected in human MT4 cells assessed as inhibition of virus-induced cytopathic effect after 5 days by MTT assay; format: functional, organism-based; details: Human immunodeficiency virus 1, pNL4-3, MT4, 120 h; procedure, shortened: as §1
[9] = test system: Human immunodeficiency virus 1; test: Fold resistance, ratio of EC50 for indinavir-resistant HIV1 harboring L10R/M46I/L63P/V82T/I84V mutant protease infected in human MT4 cells to EC50 for HIV1 pNL4-3 infected in human MT4 cells; format: functional; procedure, shortened: as §2
[10] = molecular target: Protease (Human immunodeficiency virus 1) (UniProt Q9YQ12); test: Inhibition of HIV1 recombinant protease at 1 nM after 3 hrs by fluorescence assay

Sequence of Protease (Human immunodeficiency virus 1) (Q9YQ12 as listed by the source): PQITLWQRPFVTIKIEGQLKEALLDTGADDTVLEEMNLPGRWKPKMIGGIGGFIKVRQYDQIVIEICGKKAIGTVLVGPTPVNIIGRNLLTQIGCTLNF

**Q.** For `Cc1c(O)cccc1C(=O)N[C@@H](Cc1ccccc1)[C@H](O)C(=O)N1CSC(C)(C)[C@H]1C(=O)N[C@H]1CCc2ccccc21`, which EC50 [1] is on record?
**A.** 73 nM

**Q.** And the inhibition [2]?
**A.** 97%

**Q.** Which EC50 [3] does the source give for `Cc1ccccc1CNC(=O)[C@H]1N(C(=O)[C@@H](O)[C@H](Cc2ccccc2)NC(=O)COc2c(C)cc(N)cc2C)CSC1(C)C` here?
**A.** 568 nM

**Q.** And the “Ratio EC50” value [4]?
**A.** 3

**Q.** And the EC50 [5]?
**A.** 249 nM

**Q.** And the solubility at 0.5 h [6]?
**A.** 2640 µg/mL (≈ 4.27 mM)

**Q.** And the EC50 [7]?
**A.** 83 nM

**Q.** What about the EC50 [8] of the same molecule?
**A.** 103 nM

**Q.** And the “Ratio EC50” value [9]?
**A.** 5.5

**Q.** What about the inhibition [2] of the same molecule?
**A.** 98%

**Q.** For `Cc1cccc(C)c1OCC(=O)N[C@@H](Cc1ccccc1)[C@@H](O)C[C@H](Cc1ccccc1)NC(=O)[C@H](C(C)C)N1CCCNC1=O` [LOPINAVIR], which EC50 [3] is on record?
**A.** 385 nM

**Q.** And the EC50 [1]?
**A.** 30 nM

**Q.** What about the EC50 [8] of the same molecule?
**A.** 16 nM

**Q.** And the “Ratio EC50” value [9]?
**A.** 24

**Q.** What does the source list for `Cc1c(O)cccc1C(=O)N[C@@H](Cc1ccccc1)[C@H](O)C(=O)N1CSC(C)(C)[C@H]1C(=O)N[C@H](C)c1ccccc1`?
**A.** EC50 [1]: 617 nM; inhibition [2]: 52%

**Q.** Which EC50 [3] does the source give for `Cc1cc(N)cc(C)c1OCC(=O)N[C@@H](Cc1ccccc1)[C@H](O)C(=O)N1CSC(C)(C)[C@H]1C(=O)N[C@H]1c2ccccc2C[C@H]1O` here?
**A.** 1420 nM

**Q.** What about the “Ratio EC50” value [4] of the same molecule?
**A.** 4.2

**Q.** What about the EC50 [5] of the same molecule?
**A.** 1500 nM

**Q.** What about the solubility at 0.5 h [6] of the same molecule?
**A.** 3740 µg/mL (≈ 5.78 mM)

**Q.** What about the EC50 [7] of the same molecule?
**A.** 357 nM

**Q.** What about the EC50 [8] of the same molecule?
**A.** 450 nM

**Q.** What about the “Ratio EC50” value [9] of the same molecule?
**A.** 3.2

**Q.** For `Cc1cc(N)cc(C)c1OCC(=O)N[C@@H](Cc1ccccc1)[C@H](O)C(=O)N1CSC(C)(C)[C@H]1C(=O)N[C@H]1CCc2ccccc21`, which EC50 [3] is on record?
**A.** 416 nM

**Q.** And the “Ratio EC50” value [4]?
**A.** 7.5

**Q.** And the EC50 [5]?
**A.** 241 nM

**Q.** And the solubility at 0.5 h [6]?
**A.** 1710 µg/mL (≈ 2.71 mM)

**Q.** What about the EC50 [7] of the same molecule?
**A.** 32 nM

**Q.** And the EC50 [8]?
**A.** 48 nM

**Q.** What about the “Ratio EC50” value [9] of the same molecule?
**A.** 8.7

**Q.** What about the inhibition [2] of the same molecule?
**A.** 97%

**Q.** For `Cc1cc(N)cc(C)c1OCC(=O)N[C@@H](Cc1ccccc1)[C@H](O)C(=O)N1CSC(C)(C)[C@H]1C(=O)NCc1c(Cl)cccc1Cl`, which “Ratio EC50” value [4] is on record?
**A.** 4.1

**Q.** What about the EC50 [5] of the same molecule?
**A.** 648 nM

**Q.** And the solubility at 0.5 h [6]?
**A.** 1180 µg/mL (≈ 1.75 mM)

**Q.** What about the EC50 [7] of the same molecule?
**A.** 158 nM

**Q.** And the inhibition [2]?
**A.** 95%

**Q.** Which results are given for `Cc1c(F)cccc1CNC(=O)[C@H]1N(C(=O)[C@@H](O)[C@H](Cc2ccccc2)NC(=O)c2cccc(O)c2C)CSC1(C)C`?
**A.** inhibition [10]: 53%; EC50 [1]: 56 nM; inhibition [2]: 97%

**Q.** For `Cc1c(O)cccc1C(=O)N[C@@H](Cc1ccccc1)[C@H](O)C(=O)N1CSC(C)(C)[C@H]1C(=O)NC1CCCCC1`, which EC50 [3] is on record?
**A.** 1730 nM

**Q.** What about the EC50 [1] of the same molecule?
**A.** 207 nM

**Q.** What about the EC50 [8] of the same molecule?
**A.** 240 nM

**Q.** What about the “Ratio EC50” value [9] of the same molecule?
**A.** 7.2

**Q.** What about the inhibition [2] of the same molecule?
**A.** 86%

**Q.** What does the source list for `C=CCNC(=O)[C@H]1N(C(=O)[C@@H](O)[C@H](Cc2ccccc2)NC(=O)c2cccc(O)c2C)CSC1(C)C`?
**A.** EC50 [3]: 173 nM; EC50 [1]: 123 nM; EC50 [8]: 141 nM; Ratio EC50 [9]: 1.2; inhibition [2]: 93%

**Q.** With `Cc1cccc(Cl)c1CNC(=O)[C@H]1N(C(=O)[C@@H](O)[C@H](Cc2ccccc2)NC(=O)c2cccc(O)c2C)CSC1(C)C` as the molecule, how does the inhibition [10] read?
**A.** 77%

**Q.** What about the EC50 [1] of the same molecule?
**A.** 32 nM

**Q.** What about the inhibition [2] of the same molecule?
**A.** 99%

**Q.** What does the source list for `Cc1c(O)cccc1C(=O)N[C@@H](Cc1ccccc1)[C@H](O)C(=O)N1CSC(C)(C)[C@H]1C(=O)N[C@@H]1CCc2ccccc21`?
**A.** EC50 [1]: 353 nM; inhibition [2]: 91%

**Q.** Which EC50 [3] does the source give for `Cc1cccc(C)c1CNC(=O)[C@H]1N(C(=O)[C@@H](O)[C@H](Cc2ccccc2)NC(=O)COc2c(C)cc(N)cc2C)CSC1(C)C` here?
**A.** 409 nM

**Q.** What about the “Ratio EC50” value [4] of the same molecule?
**A.** 3.6

**Q.** What about the EC50 [5] of the same molecule?
**A.** 150 nM

**Q.** What about the solubility at 0.5 h [6] of the same molecule?
**A.** 1250 µg/mL (≈ 1.98 mM)

**Q.** And the EC50 [7]?
**A.** 41 nM

**Q.** What about the EC50 [8] of the same molecule?
**A.** 122 nM

**Q.** And the “Ratio EC50” value [9]?
**A.** 3.4

**Q.** What about the inhibition [2] of the same molecule?
**A.** 99%

**Q.** Which EC50 [3] does the source give for `Cc1cc(N)cc(C)c1OCC(=O)N[C@@H](Cc1ccccc1)[C@H](O)C(=O)N1CSC(C)(C)[C@H]1C(=O)NC(C)(C)C` here?
**A.** 2030 nM

**Q.** And the “Ratio EC50” value [4]?
**A.** 4.5

**Q.** What about the EC50 [5] of the same molecule?
**A.** 601 nM

**Q.** What about the solubility at 0.5 h [6] of the same molecule?
**A.** 6020 µg/mL (≈ 10.5 mM)

**Q.** And the EC50 [7]?
**A.** 132 nM

**Q.** What about the EC50 [8] of the same molecule?
**A.** 280 nM

**Q.** And the “Ratio EC50” value [9]?
**A.** 7.3

**Q.** What about the inhibition [2] of the same molecule?
**A.** 92%

**Q.** For `C#CCNC(=O)[C@H]1N(C(=O)[C@@H](O)[C@H](Cc2ccccc2)NC(=O)c2cccc(O)c2C)CSC1(C)C`, which EC50 [3] is on record?
**A.** 1930 nM

**Q.** And the EC50 [1]?
**A.** 110 nM

**Q.** What about the EC50 [8] of the same molecule?
**A.** 558 nM

**Q.** And the “Ratio EC50” value [9]?
**A.** 3.5

**Q.** What about the inhibition [2] of the same molecule?
**A.** 90%

**Q.** What does the source list for `Cc1c(O)cccc1C(=O)N[C@@H](Cc1ccccc1)[C@H](O)C(=O)N1CSC(C)(C)[C@H]1C(=O)N[C@@H](C)c1ccccc1`?
**A.** inhibition [10]: 31%; EC50 [1]: 79 nM; inhibition [2]: 95%
